Assay results: ChEMBL document CHEMBL1146596, “New lupane derived compounds with pro-apoptotic activity in cancer cells: synthesis and structure-activity relationships” (2003)

How the values were obtained:
LNCaP = test: Tested for cytotoxicity against human prostate cancer LNCaP cell line; type: functional
Outline: (§1)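 Cells were kept in DMEM/RPMI 1640 with 10% fetal calf serum, 2 mM glutamine and antibiotics. They were seeded at 2500–30 000 cells/well according to growth characteristics and preincubated 24 h at 37 °C, 5% CO2. Four-fold compound dilutions were tested in duplicate for 72 h. MTT was then added for 1–4 h, the formazan was dissolved in 10% SDS (pH 5.5) overnight, and OD was read at 540 nm. Survival was taken relative to mean control, and TCS50 was derived from dose–response curves.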

K562 [1] = test: Tested for cytotoxicity against human […] leukemia K562 cell line; type: functional; outline: as §1
K562 [2] = test: Tested for cytotoxicity against human […] leukemia K562-CdA cell line; type: functional; outline: as §1
CEM-VCR 1/F3 = test: Tested for cytotoxicity against human T-lymphoblastic leukemia CEM-VCR 1/F3 cell line; type: functional; outline: as §1
MDA-MB-238 = test: Tested for cytotoxicity against human breast cancer MDA-MB-238 cell line; type: functional; outline: as §1
SK-MEL3 = test: Tested for cytotoxicity against human melanoma MEL-3 cell line; type: functional; outline: as §1
CCRF-CEM [3] = test: Tested for cytotoxicity against human T-lymphoblastic leukemia CEM cell line; type: functional; outline: as §1
CEM-VCR 1/D/5 = test: Tested for cytotoxicity against human T-lymphoblastic leukemia CEM-VCR 1/D5 cell line; type: functional; outline: as §1
SW-620 = test: Tested for cytotoxicity against human colon cancer SW620 cell line; type: functional; outline: as §1
B16 [4] = test: Tested for cytotoxicity against mouse melanoma B16 cell line; type: functional; outline: as §1
OVCAR-3 = test: Tested for cytotoxicity against human ovarian cancer OVCAR-3 cell line; type: functional; outline: as §1
HepG2 = test: Tested for cytotoxicity against human hepatocellular carcinoma HepG2 cell line; type: functional; outline: as §1
Homo sapiens = species on record: Homo sapiens; test: Tested for cytotoxicity against human normal lymphocytes; type: functional; outline: as §1
CEM-DNR [5] = test: Tested for cytotoxicity against human T-lymphoblastic leukemia CEM-DNR bulk cell line; type: functional; outline: as §1
DU-145 = test: Tested for cytotoxicity against human prostate cancer DU145 cell line; type: functional; outline: as §1
U-87 MG = test: Tested for cytotoxicity against human glioblastoma U87MG cell line; type: functional, U-87MG ATCC; outline: as §1
K562 [6] = test: Tested for cytotoxicity against human […] leukemia K562-FLU D-CEM cell line; type: functional
Outline: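 Cytotoxicity by MTT in fludarabine-resistant K562 subline (K562-FLUD), cultured in DMEM/RPMI 1640 with 10% fetal calf serum. Cells seeded at 2500–30 000/well, preincubated 24 h at 37 °C, 5% CO2. Fourfold dilutions in duplicate, 72 h exposure. MTT 1–4 h, formazan dissolved in 10% SDS overnight, OD 540 nm. Survival relative to control; TCS50 taken from dose–response curves.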

K562 [7] = test: Tested for cytotoxicity against human […] leukemia K562-ARA-C cell line; type: functional; outline: as §1
U2OS = test: Tested for cytotoxicity against human osteosarcoma U2OS cell line; type: functional; outline: as §1
CCRF-CEM [8] = test: Cytotoxicity against chemosensitive CEM-T lymphoblastc leukemia cell line.; type: functional, Homo sapiens; outline: as §1
HT-29 = test: Tested for cytotoxicity against human colon cancer HT-29 cell line; type: functional; outline: as §1
K562 [9] = test: Tested for cytotoxicity against human […] leukemia K562-GEM cell line; type: functional; outline: as §1
NIH3T3 = test: Tested for cytotoxicity against mouse immortalized fibroblast NIH3T3 cell line; type: functional; outline: as §1
A549 = test: Tested for cytotoxicity against human lung adenocarcinoma A549 cell line; type: functional; outline: as §1
SAOS-2 = test: Tested for cytotoxicity against human […] Saos2 cell line; type: functional; outline: as §1
B16 [10] = test: Tested for cytotoxicity against mouse melanoma B16F cell line; type: functional; outline: as §1
CEM-VCR = test: Tested for cytotoxicity against human T-lymphoblastic leukemia CEM-VCR bulk cell line; type: functional; outline: as §1
BT-549 = test: Tested for cytotoxicity against human breast cancer BT549 cell line; type: functional; outline: as §1
MCF7 = test: Tested for cytotoxicity against human breast cancer MCF-7 cell line; type: functional; outline: as §1
CEM-DNR [11] = test: Tested for cytotoxicity against human T-lymphoblastic leukemia CEM-DNR 1/C2 cell line; type: functional; outline: as §1
Caco-2 = test: Tested for cytotoxicity against human colon cancer Caco-2 cell line; type: functional; outline: as §1

SMILES	TCS50 (LNCaP)	TCS50 (K562 [1])	TCS50 (K562 [2])	TCS50 (CEM-VCR 1/F3)	TCS50 (MDA-MB-238)	TCS50 (SK-MEL3)	TCS50 (CCRF-CEM [3])	TCS50 (CEM-VCR 1/D/5)	TCS50 (SW-620)	TCS50 (B16 [4])	TCS50 (OVCAR-3)	TCS50 (HepG2)	TCS50 (Homo sapiens)	TCS50 (CEM-DNR [5])	TCS50 (DU-145)	TCS50 (U-87 MG)	TCS50 (K562 [6])	TCS50 (K562 [7])	TCS50 (U2OS)	TCS50 (CCRF-CEM [8])	other results
C=C(C)[C@@H]1CC[C@]2(C(=O)O)CC[C@]3(C)[C@H](CC[C@@H]4[C@@]5(C)CC[C@H](O)C(C)(C)[C@@H]5CC[C@]43C)[C@@H]12 [BETULINIC ACID]	244 µM	53.9 µM	>250 µM	19.1 µM	195 µM	2.65 µM	>250 µM	24.1 µM	>250 µM	30.5 µM	164 µM	3.61 µM	>250 µM	>250 µM	241 µM	>228 µM	>250 µM	>250 µM	>250 µM	20 µM	TCS50 (HT-29): >250 µM; TCS50 (K562 [9]): 101 µM; TCS50 (NIH3T3): >250 µM; TCS50 (A549): 79.3 µM; TCS50 (SAOS-2): >250 µM; TCS50 (B16 [10]): 4.6 µM; TCS50 (CEM-VCR): 68.5 µM; TCS50 (BT-549): >250 µM; TCS50 (MCF7): 194 µM; TCS50 (CEM-DNR [11]): >250 µM
CC(=O)OC[C@@]1(C(=O)O)CC[C@]2(C)[C@H](CC[C@@H]3[C@@]4(C)CC[C@H](OC(C)=O)C(C)(C)[C@@H]4CC[C@]32C)C1=O	1.12 µM	0.19 µM	0.28 µM	3.27 µM	1.35 µM	1.28 µM	1 µM	2.93 µM	1.22 µM	0.43 µM	0.9 µM	1.67 µM	12.5 µM	1.05 µM	0.84 µM	1.85 µM	0.35 µM	0.63 µM	1.53 µM	1 µM	TCS50 (Caco-2): 2.97 µM; TCS50 (HT-29): 3.57 µM; TCS50 (K562 [9]): 0.94 µM; TCS50 (NIH3T3): 7.21 µM; TCS50 (A549): 2.8 µM; TCS50 (SAOS-2): 1.78 µM; TCS50 (B16 [10]): 4.66 µM; TCS50 (CEM-VCR): 2.51 µM; TCS50 (BT-549): 2.03 µM; TCS50 (MCF7): 2.3 µM; TCS50 (CEM-DNR [11]): 0.61 µM
COC(=O)[C@@]12CC[C@]3(C)[C@H](CC[C@@H]4[C@@]5(C)CC[C@H](OC(C)=O)C(C)(C)[C@@H]5CC[C@]43C)C1=C(C(C)C)C(=O)C2=O	3.26 µM	1.85 µM	5.17 µM	38.3 µM	3.28 µM	5.86 µM	4.4 µM	12.5 µM	5.89 µM	35.4 µM	4.65 µM	5.14 µM	85.3 µM	5.18 µM	1.98 µM	23.8 µM	4.85 µM	6.42 µM	4.28 µM	4.4 µM	TCS50 (Caco-2): 8.13 µM; TCS50 (HT-29): 5.23 µM; TCS50 (K562 [9]): 5.04 µM; TCS50 (NIH3T3): 96.8 µM; TCS50 (A549): 6.7 µM; TCS50 (SAOS-2): 7.9 µM; TCS50 (B16 [10]): 67.9 µM; TCS50 (CEM-VCR): 28.2 µM; TCS50 (BT-549): 15.3 µM; TCS50 (MCF7): 12.9 µM; TCS50 (CEM-DNR [11]): 10.3 µM
C=C(C=O)[C@@H]1CC[C@]2(C(=O)O)CC[C@]3(C)[C@H](CC[C@@H]4[C@@]5(C)CC[C@H](OC(C)=O)C(C)(C)[C@@H]5CC[C@]43C)C12 (stereo partly drawn)	3.55 µM	15.12 µM	2.13 µM	5.94 µM	2.37 µM	3.68 µM	4 µM	7.82 µM	5.86 µM	9.32 µM	2.59 µM	7.12 µM	24.9 µM	3.26 µM	2.75 µM	98.3 µM	1.27 µM	1.59 µM	3.94 µM	4 µM	TCS50 (Caco-2): 7.72 µM; TCS50 (HT-29): 12.31 µM; TCS50 (K562 [9]): 2.36 µM; TCS50 (NIH3T3): 15.7 µM; TCS50 (A549): 43.27 µM; TCS50 (SAOS-2): 4.8 µM; TCS50 (B16 [10]): 12.4 µM; TCS50 (CEM-VCR): 6.95 µM; TCS50 (BT-549): 6.28 µM; TCS50 (MCF7): 4.3 µM; TCS50 (CEM-DNR [11]): 1.58 µM
